{
  "source": "paper PMC10868414",
  "about": "(Pharmaceutical Biology, 2024)",
  "key": {"[1]": {"details": "SDS at 1.0% w/w mixed in diet; ref Elder [1983]; cited from earlier work"}, "[2]": {"experiment": "Elimination of andrographolide in urine and feces", "assay_type": "in vivo, beagle dogs", "summary_of_the_method": "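Male beagles (2.0–2.5 y, 10–15 kg; n = 4/group), fasted 10 h with water, caged singly; oral capsules equivalent to 3 mg/kg andrographolide, single dose and daily for 7 days. Urine centrifuged; feces mixed 50:50 w/v with methanol. Samples hydrolysed with β-glucuronidase solution (1,000 U/mL, pH 6.8, 37 °C, 30 min), methanol-precipitated with digoxin internal standard, LC-MS/MS (triple quadrupole); mean ± SD.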"}, "[3]": {"details": "Lipinski's Rule of Five criterion; ref Lipinski et al. [2001]; cited from earlier work"}, "[4]": {"details": "poor water solubility and high permeability; ref Lee et al. [2019]; cited from earlier work"}},
  "data": [
    {"smiles": "CCCCCCCCCCCCOS(=O)(=O)[O-].[Na+]", "note": "[SDS, Sodium dodecyl sulfate]", "values": [
      {"measurement": "Abnormalities in long-term study", "setting": "[1]", "result": "did not result in any abnormalities"}
    ]},
    {"smiles": "C=C1CC[C@@H]2[C@](C)(CO)[C@H](O)CC[C@@]2(C)[C@@H]1C/C=C1/C(=O)OC[C@H]1O", "note": "[andrographolide, Andrographolide]", "values": [
      {"measurement": "dose excreted", "setting": "[2]; beagle, dog, urine, po, 3 mg/kg", "result": "0.1 to 1", "unit": "%"},
      {"measurement": "Feces excretion of andrographolide", "setting": "[2]; of the administered dose, after oral administration of A. paniculata formulations", "result": "less than 0.4%"},
      {"measurement": "logP value", "setting": "[3]", "result": "lower than 5"},
      {"measurement": "Biopharmaceutics Classification System (BCS) category", "setting": "[4]", "result": "BCS class II"}
    ]}
  ]
}
